# pCIP destab = p/CIP protein destabilization. decrease of EGFP signal, % at 10 µM. actives 0.01% (n = 290,000). F442A p/CIP-EGFP cells, EGFP fluorescence, 16 h;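 active = EGFP signal decrease of at least 30% at 10 µM or well 3 SD below plate mean, unless failing retest; inactive = the rest, including hits failing retest or dose response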
# Lipid droplet = modulators of hepatic lipid droplet formation. AID 1656. AML12 mouse hepatocytes, oleate lipid droplets, BODIPY imaging. actives 0.4% (n = 240,000). inhibition, % at 6.5 µM;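 active = lipid droplet intensity inhibited by at least 50%, with more than 500 cells counted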
#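 Assay system: AML12 hepatocytes (mouse); Probe or stimulus: oleic acid at 100 µM to induce lipid droplet formation; Dosing: compound at 6.5 µM only; Schedule: compound with oleate, overnight; Detection: fluorescence imaging, 20x objective, two fields per well; Measure: % inhibition of lipid droplet signal.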
# procasp3 activ = procaspase-3 (human) activation | P42574 | recombinant procaspase-3 D3A, Ac-DEVD-pNA absorbance 405 nm | activation, % at 8.5 µM | actives 0.11% (n = 330,000);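 active = activation above the mean of all tested compounds plus 3 SD, cut at about 21% in these data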
# Target sequence (P42574 whole entry D9A/D28A/D175A): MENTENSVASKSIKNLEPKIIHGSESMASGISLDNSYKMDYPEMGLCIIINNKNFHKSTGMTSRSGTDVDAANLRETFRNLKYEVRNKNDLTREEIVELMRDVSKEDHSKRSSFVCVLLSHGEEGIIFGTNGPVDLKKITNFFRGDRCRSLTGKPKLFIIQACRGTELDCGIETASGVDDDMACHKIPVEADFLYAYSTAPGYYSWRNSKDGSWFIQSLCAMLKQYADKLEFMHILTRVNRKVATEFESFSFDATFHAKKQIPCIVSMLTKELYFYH
#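 assay system = Procaspase-3 D3A mutant | signal = absorbance at 405 nm, 0 and 120 min | times = 1 h preincubation plus 2 h reaction at 25 °C | repeats = single replicate | read-out = % activation between DMSO and enzyme-spiked controls | medium = Zinc-free HEPES saline buffer with Triton X-100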
# GAA850 FXN act = activators of GAA850 frataxin (FXN) promoter; HEK293 lucGAA850 FXN promoter luciferase reporter, 24 h; percent of 10 µM SAHA response; activation, % at 6 µM; actives 0.56% (n = 360,000); AID 540364;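 active = activation above the average of all compounds screened plus 3 SD, cutoff fixed separately per campaign, cut at about 7.5% in these data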
# Rce1 inhib = inhibitors of yeast Ras-converting enzyme. Q03530. yeast membranes, quenched prenylated peptide cleavage fluorescence. calls only. actives 0.27% (n = 290,000);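 active = fall in fluorescence gain of 50% or more versus controls, with final raw signal at or below 3038400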
# proCasp7 act = activates human procaspase-7, counter-screen for procaspase-3 activators; P55210; recombinant procaspase-7, Ac-DEVD-pNA absorbance 405 nm; D23A/D198A/D206A triple mutant, cannot self-cleave; scale: DMSO 0, 5 µM enzyme 100; activation, % at 8.5 µM; actives 0.093% (n = 330,000); AID 463210;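 active = percent activation above the screen-wide mean plus 3 SD, cut at about 25% in these data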
# Target sequence (P55210 whole entry D23A/D198A/D206A): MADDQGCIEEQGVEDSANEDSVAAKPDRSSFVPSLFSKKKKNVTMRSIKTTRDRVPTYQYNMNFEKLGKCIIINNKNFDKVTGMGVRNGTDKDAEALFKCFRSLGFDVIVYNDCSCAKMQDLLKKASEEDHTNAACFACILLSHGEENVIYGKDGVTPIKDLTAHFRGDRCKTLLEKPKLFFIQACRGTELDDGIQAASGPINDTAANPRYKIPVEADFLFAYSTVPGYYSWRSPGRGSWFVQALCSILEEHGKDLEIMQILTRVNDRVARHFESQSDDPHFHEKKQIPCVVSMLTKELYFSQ
#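 Assay system – Uncleavable procaspase-7 mutant enzyme · Quantity – 2 µM procaspase-7 mutant as dispensed · Times – 1 h preincubation, 2 h reaction · Dosing – single nominal 8.5 µM compound dose, 0.8% DMSO final · Buffer or medium – Zinc-free 50 mM HEPES buffer, pH 7.4, with NaCl and Triton X-100 · Detection – Epi-absorbance of released pNA at 405 nm, two timepoints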
# Hits are given with their value; n = inactive; x = no result shown; + = active, no number. Only some compounds are listed: those with a hit (about 1.2% of all), similar ones and a draw of the others.
SMILES,pCIP destab,Lipid droplet,procasp3 activ,GAA850 FXN act,Rce1 inhib,proCasp7 act
Cc1ccc(C(=O)NCCCNC(=O)c2ccc(C)nc2)cc1,n,n,n,n,n,n
N=C(N)c1ccc(/C=C/c2ccc(C(=N)N)cc2O)cc1,n,n,n,n,+,n
COc1ccc(C2/C=C\CN(C(=O)C3CC3)[C@H](Cc3ccccc3)C(=O)N2Cc2ccc(F)cc2)cc1 (some centres undefined),n,n,n,n,n,n
CCOC(=O)c1ccc2nc3c(cc2c1)CCS3,n,x,n,12,n,n
Cc1ccc(S(=O)(=O)N2CCOCC2)cc1C(=O)OC(C)C(=O)c1ccccc1 (centres undefined),x,x,n,n,n,n
Cc1ccccc1NC(=O)NC1(C(=O)N2CCC(C(N)=O)CC2)CCCCC1,n,n,n,n,n,n
CN1c2ccccc2-c2nc3ccccc3n2C1c1ccncc1 (centres undefined),n,n,n,n,+,n
CCc1ccc(Nc2n[n+](-c3ccccc3)c(/C=C/c3ccccc3)s2)cc1,n,x,n,x,+,n
CC1(C)O[C@@H]2[C@H](O1)[C@@H](CO)O[C@H]2n1ccc(=O)[nH]c1=O,x,x,n,n,x,n
CCOc1ccc(CCNC(=O)COC(=O)CSc2ccccc2C)cc1OCC,n,n,n,n,n,n
O=C(NCCCc1ccccc1)c1cc(COc2ccc(F)cc2Cl)on1,n,n,n,n,n,n
Cc1cc(=O)[nH]c(N/N=C/c2sccc2C)n1,n,n,n,n,n,n
O=C(Nc1ccccc1)c1cc(C2CCCCN2C(=O)OCCF)on1 (centres undefined),x,x,x,n,x,x
O=C1CN(S(=O)(=O)c2ccc([N+](=O)[O-])cc2)CC(=O)N1,n,n,n,n,+,n
CCOC(=O)c1ccc(N2Cc3ccccc3C2=NC(=O)c2cccc([N+](=O)[O-])c2)cc1,x,x,n,7.8,x,n
COC(=O)c1ccccc1NC(=O)C1=CC(c2cccs2)=NS(=O)(=O)N1C,n,n,n,n,n,n
COc1cccc(/C=C/C(=O)OCC(=O)Nc2ccc(Cl)c(S(=O)(=O)N(C)C)c2)c1OC,n,n,n,n,+,n
COC(=O)c1c(NC(=O)c2ccco2)sc(C)c1C,n,n,n,n,n,n
CC(=O)c1c(C)nc(-c2ccccc2)nc1N,n,n,n,n,+,n
Cc1ccc(Nc2nc(N)nc(-c3oc4ccccc4c3C)n2)cc1,n,x,n,n,n,n
CC(/C=N/NC(=O)C(O)c1ccccc1)=C\c1ccccc1 (centres undefined),n,x,n,7.8,n,n
N#Cc1nc(-c2ccco2)oc1N1CCN(C(c2ccccc2)c2ccccc2)CC1,n,n,n,n,+,n
COc1ccccc1NS(=O)(=O)c1cccc(-n2c(O)c(C=Nc3ccccc3C(=O)O)c3ccccc3c2=O)c1,n,52,n,n,n,n
Cc1ccc(NC(=O)c2cc(-c3cc(C)c(C)cc3O)n[nH]2)cc1C,n,n,n,n,n,n
CC(=O)Nc1nc(C)c(-c2csc(Nc3cccc([N+](=O)[O-])c3)n2)s1,n,n,n,n,n,n
SMILES,pCIP destab,Lipid droplet,procasp3 activ,GAA850 FXN act,Rce1 inhib,proCasp7 act
CCOC(=O)c1ccc(N2CCN(c3ccccc3F)CC2)c(NC(=O)Nc2cccc(OC)c2)c1,n,57,n,n,n,n
CC(C)NC(=O)C1(C)CCN1Cc1ccc(Cl)cc1 (centres undefined),x,x,x,n,x,x
O=C(Nc1ccc(-c2nc3ccccc3[nH]2)cc1)c1ccco1,n,n,n,8.6,n,n
COC(C/C=C\C(=O)[C@H](C)OCc1ccccc1)OC,x,x,n,n,+,n
Cc1ccccc1-c1cc2nc(NCc3ccccc3F)n(C)c(=O)c2s1,x,x,x,n,x,x
C=C(C)C1(O)OC(=O)C=C1OC (centres undefined),n,n,n,n,+,n
N=c1oc2cc(O)ccc2cc1C(=O)Nc1nc2ccccc2s1,n,n,n,n,+,n
COC(=O)C(Sc1ccc(Cl)cc1)C1SC(=S)N(Cc2ccccc2)C1=O (centres undefined),x,x,x,n,x,x
O=C1C(=Cc2ccco2)CCCC1=Cc1ccco1,x,x,x,12,x,x
CCN(CC)c1ccc(NC(=O)c2ccc3c(c2)c(C)c(C)n3C)cc1,n,71,n,n,n,n
Cc1cc(C(=O)OCC(=O)Nc2ccc(S(N)(=O)=O)cc2)c2ccccc2n1,62,n,n,n,x,n
Cc1nc(N2CCCCC2C)c2c(C)c(C(=O)Nc3ccccc3C(F)(F)F)sc2n1 (centres undefined),n,n,n,n,+,n
COc1ccc(C2/C=C\CN(C(=O)c3ccc(C)cc3)[C@H](Cc3ccccc3)C(=O)N2Cc2ccc(F)cc2)cc1 (some centres undefined),n,n,n,n,+,n
CCCCN(C(=O)c1ccc(C)cc1)c1c(N)n(CCC)c(=O)[nH]c1=O,n,n,n,n,x,n
CS(=O)(=O)Nc1ccccc1C(=O)NCc1ccccc1Cl,n,n,n,n,+,n
Cc1nnc(SCC(=O)Nc2ccc(OC(F)F)c(Cl)c2)n(N)c1=O,x,x,n,n,x,n
Cc1ccc(S(=O)(=O)Cc2cn3cccnc3n2)cc1,n,x,x,n,+,x
Cc1ccccc1NC(=O)c1nc(S(C)(=O)=O)ncc1Cl,n,n,n,18,x,n
Cc1nc(N2CCOCC2)c2c(C)c(C(=O)Nc3ccccc3C(F)(F)F)sc2n1,n,n,n,n,+,n
CC(C)(C)C(=O)C[n+]1ccc(C(N)=O)cc1,n,n,n,n,+,n
Cc1noc(C)c1-c1ccc(C(=O)Nc2cccc(C(F)(F)F)c2)c2occc12,x,x,x,n,x,x
Cc1cc(Nc2cccc([N+](=O)[O-])c2)c2ccccc2n1,n,n,n,n,n,n
Cc1cccnc1C(NC(=O)C1CCN(CCCc2ccccc2)CC1)c1ccc(F)cc1 (centres undefined),x,x,x,n,x,x
CS(=O)(=O)Nc1ccccc1C(=O)NC1CC2CCC1C2 (centres undefined),n,n,n,n,+,n
Cc1ccnc(SCc2cn3c(C)cc(C)nc3n2)n1,n,n,n,n,+,n
Cc1cccc(NC(=O)c2cc(S(=O)(=O)N3CCCCC3)c[nH]2)c1,x,x,x,n,x,x
C/C(=N\NC(=O)c1ccc(Br)cc1)c1cccc(NC(=O)c2cccnc2)c1,n,n,n,n,+,n
COCc1cc(C)n(CC(=O)NCc2ccccc2)c(=O)c1C#N,n,n,n,n,+,n
COc1ccc(CCC(=O)Nc2ccc(S(=O)(=O)N3CCCC3)cc2)cc1OC,x,x,n,n,x,n

# Screening results: PubChem, several laboratories
